This is a sample that favours compounds with a hit; in the whole collection about 2.9% have one here.
TRPC6 inhibitor – mouse TRPC6 channel inhibition | Q61143 | AID 2553 | 310,000 compounds, 1.1% hits | B-score at 10 µM | HEK293-TRPC6, membrane potential dye, ACh-evoked depolarization; hits give low values;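 active = B-score under library mean minus 3 SD, initial fluorescence not abnormally high, positive integrated signal ratio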;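 note: B-score derived from integrated fluorescence ratio over the kinetic read; more negative B-score means stronger inhibition of depolarization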
TRPC4 potent – TRPC4 (mouse) allosteric potentiation; B-score at 10 µM; AID 2227; 310,000 compounds, 0.42% hits; HEK293 TRPC4beta/mu-opioid, DAMGO EC20, Fluo-4 Ca2+ flux; hits give high values; Q9QUQ5;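 active = B-score of calcium response area above 5 SD of library B-scores, with initial fluorescence ratio within 5 SD of library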;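 note: B-score of integrated fluorescence ratio over time as area under calcium response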
TRPC4 inh – blocks the mouse TRPC4 cation channel. 300,000 compounds, 0.39% hits. HEK293 TRPC4beta/mu-opioid, DAMGO-evoked Fluo4 calcium flux; hits give low values. Q9QUQ5. B-score at 10 µM. AID 2247;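 active = B-score over 3 SD under the library average, no early fluorescence shift, positive overall ratio signal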
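Assay system: TRPC4beta/mu-opioid receptor HEK293 cell line; compound dosing: single concentration per test compound; detection: Fluo4 Ca2+ flux fluorescence; evaluation: per-well B score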
TRPC6 act – activates the mouse TRPC6 cation channel; 310,000 compounds, 0.13% hits; HEK293-TRPC6 membrane potential dye fluorescence; hits give high values; B-score at 10 µM;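 active = B-score of the integrated fluorescence ratio above library mean plus 3 SD, and starting fluorescence ratio within library mean plus 5 SD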;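 note: higher score means more depolarization so channel activation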
Kir21 inh – Kir2.1 (mouse) channel inhibition | P35561 | HEK293-Kir2.1, FluxOR thallium flux fluorescence; hits give low values | B-score at 10 µM | 310,000 compounds, 0.85% hits | AID 1672;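 active = fluorescence ratio B-score at or below minus 3 SD of library scores, with starting-brightness B-score within 2 SD, cut at about -4.2 in these data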;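 note: channel flux triggered by added potassium and thallium sulfate stimulus; B-score of peak minus minimum fluorescence over baseline after thallium stimulus; more negative B-score means stronger Kir2.1 block with less thallium influx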
Target sequence (P35561 whole entry, looked up): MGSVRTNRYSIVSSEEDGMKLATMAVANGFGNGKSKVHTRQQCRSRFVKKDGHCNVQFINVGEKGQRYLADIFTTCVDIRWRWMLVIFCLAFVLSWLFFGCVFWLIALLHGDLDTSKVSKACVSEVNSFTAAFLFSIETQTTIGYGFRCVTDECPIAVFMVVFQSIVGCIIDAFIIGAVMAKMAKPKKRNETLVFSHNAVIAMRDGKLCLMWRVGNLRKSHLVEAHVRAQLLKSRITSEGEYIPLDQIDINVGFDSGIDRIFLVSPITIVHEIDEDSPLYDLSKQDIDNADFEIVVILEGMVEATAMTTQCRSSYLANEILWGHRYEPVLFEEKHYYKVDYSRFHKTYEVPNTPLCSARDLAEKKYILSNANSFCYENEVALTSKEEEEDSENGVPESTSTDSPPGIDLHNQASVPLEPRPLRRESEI
TRPC4 agonist – activators of mouse TRPC4 channel | Q9QUQ5 | AID 2237 | 310,000 compounds, 0.49% hits | HEK293 TRPC4beta/mu-opioid, Fluo4 calcium fluorescence; hits give high values | B-score at 10 µM;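 active = B-score above 5 SD of library B-scores, and initial fluorescence ratio not above library mean plus 5 SD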;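 note: positive B-score marks a calcium rise read as TRPC4 activation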
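System: HEK293 cells stably co-expressing mouse TRPC4beta and mu-opioid receptor; Schedule: Fluo4 dye loading 45 min at room temperature, 110 s recording; Detection: Fluo4 fluorescence, kinetic; Evaluation: B-scored integrated calcium fluorescence ratio; Controls: buffer (low) and maximal DAMGO (high).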
Starred values were filed as active, the others as inactive; i = inactive; . = no result given.

SMILES | TRPC6 inhibitor | TRPC4 potent | TRPC4 inh | TRPC6 act | Kir21 inh | TRPC4 agonist
Nc1cc(C(F)(F)F)ccc1Nc1ccccc1 | i | i | -6* | i | 1.6 | i
Cc1cccc(C(C)C)c1NC(=O)CN1C(=O)NC(Cc2ccccc2)C1=O (configuration not stated) | i | i | i | i | 0.32 | i
O=C(NC1CCN(Cc2ccccc2)CC1)c1cccc(Br)c1 | i | i | i | i | -4.6* | i
CCN(CC)c1ccc(/C=C(/C#N)C(=O)NC(C)C)o1 | i | i | i | i | -6.7 | i
CCOc1ccc(N2C(=O)Nc3ccc(Br)cc3C2(O)C(=O)NC(C)C)cc1 (configuration not stated) | i | i | i | i | 0.41 | i
COc1ccc(NC(=O)[C@H](Cc2c[nH]c3ccccc23)NC(=O)[C@@H]2Cc3ccccc3CN2)cc1 | i | i | i | i | -0.23 | i
CN(C)C(CNc1ncnc2sc3c(c12)CCCC3)c1ccco1 (configuration not stated) | i | i | i | i | 1.4 | 121*
Cc1ccc(C(=O)OCC(=O)N2CCc3ccccc32)cc1 | i | 11* | i | i | -0.04 | i
O=C(NCCN1C(=O)S/C(=C\c2ccccc2Cl)C1=O)C1=COCCO1 | i | i | i | i | 0.1 | i
Cc1onc(-c2ccccc2)c1C(=O)Nc1cccc(OC(C)C)c1 | i | i | i | i | 0.02 | i
O=C1Cc2ccccc2Sc2cc(OCCCN3CCCCC3)ccc21 | i | i | i | i | -8.7* | i
CN(C)CCOC(=O)C1(c2ccccc2)CCOCC1 | i | 11* | i | i | -1.8 | i
CC1CC(CC(=O)Nc2nc(-c3ccccc3)cs2)C(=O)O1 (configuration not stated) | i | i | i | i | 0.91 | i
O=[N+]([O-])c1ccc(/C=N/Nc2nc(NCc3ccccc3)nc(N3CCOCC3)n2)cc1 | i | i | i | i | 1.4 | i
O=C(CC(C(=O)N1CCc2ccccc21)n1ccnc1)NCC1CCCO1 (configuration not stated) | i | i | i | i | 0.17 | i
Cc1cccc(CN2CCC(C(=O)Nc3ccc(Oc4cccnc4)cc3)CC2)c1 | i | i | i | i | -4.3* | i
COc1cc(CNC(C)c2ccccc2)cc(Cl)c1OCC(=O)Nc1ccccc1 (configuration not stated) | i | i | i | i | -9.5* | i
CCNC(=O)NC(=O)C(C)OC(=O)C(C)(C)Oc1ccc(Cl)cc1 (configuration not stated) | i | i | i | i | -5.3* | i
CCN(C(=O)C(C)N1C(=O)/C(=C/c2cccs2)SC1=S)C1CCS(=O)(=O)C1 (configuration not stated) | i | i | i | i | 0.92 | i
Cc1ccc(C(=O)Nc2ccc(N3CCN(C)CC3)nc2)cc1 | i | i | i | i | 0.32 | i
O=C(NC1CCCCCC1)C1CCN(C(=O)c2ccc(Br)cc2)CC1 | i | i | i | i | 1.3 | i
O=C(COc1ccc2c3c(c(=O)oc2c1)CCC3)NCCN1CCOCC1 | i | i | i | i | 2.5 | i
CCCN1C(=O)c2[nH]nc(-c3cc(Cl)c(C)cc3O)c2C1c1ccc(O)c(OC)c1 (configuration not stated) | i | 11* | i | i | 1.6 | i
Cc1ccc(S(=O)(=O)c2cnc(-c3ccccc3)nc2N2CCN(C)CC2)cc1 | i | i | -6* | i | 0.14 | i
CSc1cccc(CN2CCC(Oc3ccc(C(=O)N4CCCCC4)cc3)CC2)c1 | i | i | i | i | -5.5* | i
SMILES | TRPC6 inhibitor | TRPC4 potent | TRPC4 inh | TRPC6 act | Kir21 inh | TRPC4 agonist
CCCCN(C)CCNC(=S)Nc1ccc2nc(N3CCN(CC)CC3)cc(C)c2c1 | i | 16* | i | i | -3.2 | i
CCOCCCNC(=O)C(c1ccc(C)cc1)N(Cc1cccs1)C(=O)c1ccccc1O (configuration not stated) | i | i | i | i | -0.06 | i
Cc1[nH][nH]c(=O)c1C(c1ccc(-c2cccc(C(=O)O)c2)o1)c1c(C)[nH][nH]c1=O | i | i | i | i | 0.03 | i
O=C1CN(C(=O)/C=C/c2ccco2)c2ccccc2N1 | i | i | i | i | 0.46 | i
COc1cc(/C=C2/S/C(=N/S(=O)(=O)c3ccccc3)NC2=O)c([N+](=O)[O-])cc1OC | i | i | i | i | -0.16 | i
Cc1cc2c(cc1C)N(Cc1ccc(Cl)cc1)C1=NCCCN12 | i | 111* | i | i | -2.2 | i
COc1cccc(CNCCO)c1OCc1ccccc1 | i | i | i | i | -2.3 | i
O=C(NCCc1ccccc1)c1cnc2ccccc2n1 | i | 16* | i | i | -1.7 | i
O=C(O)C1C2C=CC(C2)C1C(=O)NC1CCN(Cc2ccccc2)CC1 (configuration not stated) | i | i | i | i | 0.93 | 122*
O=S(=O)(c1ccc(F)c2ccccc12)N1CCCCC1 | i | i | i | i | -0.76 | i
NC(=O)C1CCN(C(=O)CCc2nc3ccccc3c(=O)[nH]2)CC1 | i | i | . | i | 1 | i
Cc1[nH]c2ccccc2c1C(c1ccccn1)N1CCCC1 (configuration not stated) | i | i | i | i | -0.94 | i
Cc1cc(N2CCN(C)CC2)nc2ccc(NC(=S)NCCN3CCc4ccccc4C3)cc12 | i | i | i | i | -4.7* | i
COc1ccc(OC)c(S(=O)(=O)Nc2ccccc2C)c1 | i | i | i | i | 0.38 | i
C#CCNC(=O)C1=C[C@H](c2ccc(C#C)cc2)C[C@H](OCc2ccc(CO)cc2)O1 | i | i | i | i | -2.3 | i
Cc1c(C(=O)NC2CCN(Cc3ccccc3)C2)oc2ccc(Br)cc12 (configuration not stated) | i | i | i | i | -10* | i
Cc1cc(/C=C2/C(=N)N3C(=NC2=O)SN=C3S(C)(=O)=O)c(C)n1-c1ccccc1F | i | i | -6* | i | 0.09 | i
Cn1c(=O)c2c(ncn2CC(=O)OCC(=O)Nc2ccc(Cl)cc2)n(C)c1=O | i | i | i | i | -1.5 | i
CC(C)(C)c1ccc(OCC(=O)NNC(=O)CCc2ccccc2)cc1 | i | i | i | i | 0.18 | i
COc1ccc(C(=O)/C=C/c2ccc(OC)c(COc3ccc(F)cc3)c2)cc1 | i | i | i | i | 1.6 | i
COc1ccc(NS(=O)(=O)c2cc(NC(=O)C3CC3)ccc2N2CCCCC2)cc1 | i | i | i | i | -1.1 | i

High-throughput results deposited in PubChem by Johns Hopkins Ion Channel Center.
